From ChEMBL document CHEMBL1151428, “Capability of 11 antipneumococcal antibiotics to select for resistance by multistep and single-step methodologies” (2007)
In brackets after ≈: the same amount, converted by molar mass.

Experiments:
Type in all cases: functional
Streptococcus pneumoniae [1] = experiment: Antimicrobial activity against drug-resistant Streptococcus pneumoniae isolate 1635 after 14 passages with azithromycin measured after 10 antibiotic-free subculture by multi-step resistance selection technique
Summary of the method: (§1)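 Mutants selected by daily broth passage in subinhibitory drug in cation-adjusted Mueller-Hinton broth with 5% lysed horse blood. Stability was tested by 10 daily passages on blood agar without antibiotic, then macrodilution MIC.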

Streptococcus pneumoniae [2] = experiment: Antimicrobial activity against drug-resistant Streptococcus pneumoniae isolate 3009 after 21 passages with gemifloxacin measured after 10 antibiotic-free subculture by multi-step resistance selection technique; summary of the method: as §1
Streptococcus pneumoniae [3] = experiment: Antimicrobial activity against drug-resistant Streptococcus pneumoniae isolate 1077 after 49 passages with clindamycin measured after 10 antibiotic-free subculture by multi-step resistance selection technique
Streptococcus pneumoniae [4] = experiment: Antimicrobial activity against drug-resistant Streptococcus pneumoniae isolate 2527 after 50 passages by multi-step resistance selection technique
Summary of the method: (§2)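 Daily serial passage in subinhibitory drug levels in 1 ml cation-adjusted Mueller-Hinton broth with 5% lysed horse blood; fresh broth for tigecycline. Each day, 10 μl were taken from the tube one to two dilutions below the MIC whose turbidity matched the growth control, and used to set the next MIC. […] MIC by macrodilution.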

Streptococcus pneumoniae [5] = experiment: Antimicrobial activity against drug-resistant Streptococcus pneumoniae isolate 3665 after 50 passages by multi-step resistance selection technique
Summary of the method: (§3)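 Daily serial passage in broth at subinhibitory drug levels: 1 ml cation-adjusted Mueller-Hinton broth with 5% lysed horse blood; fresh broth for tigecycline. Each day 10 μl inoculum taken from the tube one to two dilutions below MIC matching growth-control turbidity, used to set next MIC. Continued until ≥8-fold MIC rise, minimum 14, maximum 50 passages; MIC read by macrodilution.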

Streptococcus pneumoniae [6] = experiment: Antimicrobial activity against drug-resistant Streptococcus pneumoniae isolate 3009 by NCCLS M7-A7 method
Streptococcus pneumoniae [7] = experiment: Antimicrobial activity against drug-resistant Streptococcus pneumoniae isolate 1635 after 14 passages with clindamycin measured after 10 antibiotic-free subculture by multi-step resistance selection technique
Streptococcus pneumoniae [8] = experiment: Antimicrobial activity against drug-resistant Streptococcus pneumoniae isolate 3274 after 48 passages with Telithromycin measured after 10 antibiotic-free subculture by multi-step resistance selection technique; summary of the method: as §1
Streptococcus pneumoniae [9] = experiment: Antimicrobial activity against drug-resistant Streptococcus pneumoniae isolate 1635 after 14 passages by multi-step resistance selection technique; summary of the method: as §2
Streptococcus pneumoniae [10] = experiment: Antimicrobial activity against drug-resistant Streptococcus pneumoniae isolate 3413 after 30 passages with Telithromycin measured after 10 antibiotic-free subculture by multi-step resistance selection technique; summary of the method: as §1
Streptococcus pneumoniae [11] = experiment: Antimicrobial activity against drug-resistant Streptococcus pneumoniae isolate 1077 after 29 passages with azithromycin measured after 10 antibiotic-free subculture by multi-step resistance selection technique; summary of the method: as §1
Streptococcus pneumoniae [12] = experiment: Antimicrobial activity against drug-resistant Streptococcus pneumoniae isolate 3665 by NCCLS M7-A7 method
Streptococcus pneumoniae [13] = experiment: Antimicrobial activity against drug-resistant Streptococcus pneumoniae isolate 3413 after 50 passages by multi-step resistance selection technique
Summary of the method: (§4)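 Daily serial passage in subinhibitory drug levels in 1 ml cation-adjusted Mueller-Hinton broth with 5% lysed horse blood; fresh broth for tigecycline. Each day, 10 μl were taken from the tube one to two dilutions below the MIC whose turbidity matched the growth control, and used to set the next MIC. MIC by macrodilution.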

Streptococcus pneumoniae [14] = experiment: Antimicrobial activity against drug-resistant Streptococcus pneumoniae isolate 1076 after 14 passages with Telithromycin measured after 10 antibiotic-free subculture by multi-step resistance selection technique; summary of the method: as §1
Streptococcus pneumoniae [15] = experiment: Antimicrobial activity against drug-resistant Streptococcus pneumoniae isolate 1635 after 49 passages with clarithromycin measured after 10 antibiotic-free subculture by multi-step resistance selection technique
Streptococcus pneumoniae [16] = experiment: Antimicrobial activity against drug-resistant Streptococcus pneumoniae isolate 3274 by NCCLS M7-A7 method
Streptococcus pneumoniae [17] = experiment: Antimicrobial activity against drug-resistant Streptococcus pneumoniae isolate 3009 after 25 passages with clarithromycin measured after 10 antibiotic-free subculture by multi-step resistance selection technique
Streptococcus pneumoniae [18] = experiment: Antimicrobial activity against drug-resistant Streptococcus pneumoniae isolate 3274 after 50 passages by multi-step resistance selection technique; summary of the method: as §4
Streptococcus pneumoniae [19] = experiment: Antimicrobial activity against drug-resistant Streptococcus pneumoniae isolate 3665 after 14 passages with Telithromycin measured after 10 antibiotic-free subculture by multi-step resistance selection technique
Streptococcus pneumoniae [20] = experiment: Antimicrobial activity against drug-resistant Streptococcus pneumoniae isolate 1077 by NCCLS M7-A7 method
Streptococcus pneumoniae [21] = experiment: Antimicrobial activity against drug-resistant Streptococcus pneumoniae isolate 1077 after 49 passages by multi-step resistance selection technique; summary of the method: as §2
Streptococcus pneumoniae [22] = experiment: Antimicrobial activity against drug-resistant Streptococcus pneumoniae isolate 24 after 50 passages with moxifloxacin measured after 10 antibiotic-free subculture by multi-step resistance selection technique; summary of the method: as §1
Streptococcus pneumoniae [23] = experiment: Antimicrobial activity against drug-resistant Streptococcus pneumoniae isolate 3676 by NCCLS M7-A7 method
Streptococcus pneumoniae [24] = experiment: Antimicrobial activity against drug-resistant Streptococcus pneumoniae isolate 1077 after 15 passages with Telithromycin measured after 10 antibiotic-free subculture by multi-step resistance selection technique; summary of the method: as §1
Streptococcus pneumoniae [25] = experiment: Antimicrobial activity against drug-resistant Streptococcus pneumoniae isolate 3243 by NCCLS M7-A7 method
Streptococcus pneumoniae [26] = experiment: Antimicrobial activity against drug-resistant Streptococcus pneumoniae isolate 3413 by NCCLS M7-A7 method
Streptococcus pneumoniae [27] = experiment: Antimicrobial activity against drug-resistant Streptococcus pneumoniae isolate 37 after 14 passages with Telithromycin measured after 10 antibiotic-free subculture by multi-step resistance selection technique
Streptococcus pneumoniae [28] = experiment: Antimicrobial activity against drug-resistant Streptococcus pneumoniae isolate 2527 by NCCLS M7-A7 method
Streptococcus pneumoniae [29] = experiment: Antimicrobial activity against drug-resistant Streptococcus pneumoniae isolate 3676 after 44 passages with clarithromycin measured after 10 antibiotic-free subculture by multi-step resistance selection technique
Streptococcus pneumoniae [30] = experiment: Antimicrobial activity against drug-resistant Streptococcus pneumoniae isolate 3243 after 33 passages with azithromycin measured after 10 antibiotic-free subculture by multi-step resistance selection technique; summary of the method: as §1
Streptococcus pneumoniae [31] = experiment: Antimicrobial activity against drug-resistant Streptococcus pneumoniae isolate 3009 after 50 passages by multi-step resistance selection technique; summary of the method: as §2
Streptococcus pneumoniae [32] = experiment: Antimicrobial activity against drug-resistant Streptococcus pneumoniae isolate 3009 after 19 passages with moxifloxacin measured after 10 antibiotic-free subculture by multi-step resistance selection technique; summary of the method: as §1
Streptococcus pneumoniae [33] = experiment: Antimicrobial activity against drug-resistant Streptococcus pneumoniae isolate 1635 by NCCLS M7-A7 method
Streptococcus pneumoniae [34] = experiment: Antimicrobial activity against drug-resistant Streptococcus pneumoniae isolate 3243 after 50 passages by multi-step resistance selection technique; summary of the method: as §2
Streptococcus pneumoniae [35] = experiment: Antimicrobial activity against drug-resistant Streptococcus pneumoniae isolate 3243 after 20 passages with moxifloxacin measured after 10 antibiotic-free subculture by multi-step resistance selection technique; summary of the method: as §1
Streptococcus pneumoniae [36] = experiment: Antimicrobial activity against drug-resistant Streptococcus pneumoniae isolate 3009 after 18 passages with levofloxacin measured after 10 antibiotic-free subculture by multi-step resistance selection technique; summary of the method: as §1
Streptococcus pneumoniae [37] = experiment: Antimicrobial activity against drug-resistant Streptococcus pneumoniae isolate 1076 by NCCLS M7-A7 method
Streptococcus pneumoniae [38] = experiment: Antimicrobial activity against drug-resistant Streptococcus pneumoniae isolate 2527 after 20 passages with azithromycin measured after 10 antibiotic-free subculture by multi-step resistance selection technique; summary of the method: as §1
Streptococcus pneumoniae [39] = experiment: Antimicrobial activity against drug-resistant Streptococcus pneumoniae isolate 3676 after 14 passages with Telithromycin measured after 10 antibiotic-free subculture by multi-step resistance selection technique
Streptococcus pneumoniae [40] = experiment: Antimicrobial activity against drug-resistant Streptococcus pneumoniae isolate 3665 after 26 passages with clarithromycin measured after 10 antibiotic-free subculture by multi-step resistance selection technique
Streptococcus pneumoniae [41] = experiment: Antimicrobial activity against drug-resistant Streptococcus pneumoniae isolate 3676 after 50 passages by multi-step resistance selection technique; summary of the method: as §3
Streptococcus pneumoniae [42] = experiment: Antimicrobial activity against drug-resistant Streptococcus pneumoniae isolate 1076 after 35 passages with moxifloxacin measured after 10 antibiotic-free subculture by multi-step resistance selection technique; summary of the method: as §1
Streptococcus pneumoniae [43] = experiment: Antimicrobial activity against drug-resistant Streptococcus pneumoniae isolate 2527 after 14 passages with gemifloxacin measured after 10 antibiotic-free subculture by multi-step resistance selection technique; summary of the method: as §1
Streptococcus pneumoniae [44] = experiment: Antimicrobial activity against drug-resistant Streptococcus pneumoniae isolate 3243 after 41 passages with clarithromycin measured after 10 antibiotic-free subculture by multi-step resistance selection technique
Streptococcus pneumoniae [45] = experiment: Antimicrobial activity against drug-resistant Streptococcus pneumoniae isolate 24 after 14 passages with Telithromycin measured after 10 antibiotic-free subculture by multi-step resistance selection technique; summary of the method: as §1
Streptococcus pneumoniae [46] = experiment: Antimicrobial activity against drug-resistant Streptococcus pneumoniae isolate 3243 after 29 passages with Telithromycin measured after 10 antibiotic-free subculture by multi-step resistance selection technique; summary of the method: as §1
Streptococcus pneumoniae [47] = experiment: Antimicrobial activity against drug-resistant Streptococcus pneumoniae isolate 37 by NCCLS M7-A7 method
Streptococcus pneumoniae [48] = experiment: Antimicrobial activity against drug-resistant Streptococcus pneumoniae isolate 3665 after 38 passages with moxifloxacin measured after 10 antibiotic-free subculture by multi-step resistance selection technique
Streptococcus pneumoniae [49] = experiment: Antimicrobial activity against drug-resistant Streptococcus pneumoniae isolate 3676 after 50 passages with moxifloxacin measured after 10 antibiotic-free subculture by multi-step resistance selection technique
Streptococcus pneumoniae [50] = experiment: Antimicrobial activity against drug-resistant Streptococcus pneumoniae isolate 24 by NCCLS M7-A7 method

CCC[C@@H]1C[C@@H](C(=O)N[C@@H]([C@H]2O[C@H](SC)[C@H](O)[C@@H](O)[C@H]2O)[C@H](C)Cl)N(C)C1 [CLINDAMYCIN] showed an MIC (Streptococcus pneumoniae [1]) of 0.03 µg/mL (≈ 0.0706 µM), an MIC (Streptococcus pneumoniae [2]) of 0.5 µg/mL (≈ 1.18 µM) and an MIC (Streptococcus pneumoniae [3]) of 8 µg/mL (≈ 18.8 µM). For the same molecule, the MIC (Streptococcus pneumoniae [4]) was 0.016 µg/mL (≈ 0.0376 µM), the MIC (Streptococcus pneumoniae [5]) was 0.03 µg/mL (≈ 0.0706 µM) and the MIC (Streptococcus pneumoniae [6]) was 1 µg/mL (≈ 2.35 µM). The MIC (Streptococcus pneumoniae [7]) was > 64 µg/mL, the MIC (Streptococcus pneumoniae [8]) was 0.016 µg/mL (≈ 0.0376 µM) and the MIC (Streptococcus pneumoniae [9]) was > 64 µg/mL. It also gave an MIC (Streptococcus pneumoniae [10]) of 0.06 µg/mL (≈ 0.141 µM), an MIC (Streptococcus pneumoniae [11]) of 4 µg/mL (≈ 9.41 µM) and an MIC (Streptococcus pneumoniae [12]) of 0.016 µg/mL (≈ 0.0376 µM). For the same molecule, the MIC (Streptococcus pneumoniae [13]) was 0.008 µg/mL (≈ 0.0188 µM), the MIC (Streptococcus pneumoniae [14]) was > 64 µg/mL and the MIC (Streptococcus pneumoniae [15]) was 0.25 µg/mL (≈ 0.588 µM). For the same molecule, the MIC (Streptococcus pneumoniae [16]) was 0.016 µg/mL (≈ 0.0376 µM), the MIC (Streptococcus pneumoniae [17]) was 1 µg/mL (≈ 2.35 µM) and the MIC (Streptococcus pneumoniae [18]) was 0.008 µg/mL (≈ 0.0188 µM). For the same molecule, the MIC (Streptococcus pneumoniae [19]) was 0.03 µg/mL (≈ 0.0706 µM), the MIC (Streptococcus pneumoniae [20]) was 0.016 µg/mL (≈ 0.0376 µM) and the MIC (Streptococcus pneumoniae [21]) was 4 µg/mL (≈ 9.41 µM). For the same molecule, the MIC (Streptococcus pneumoniae [22]) was > 64 µg/mL, the MIC (Streptococcus pneumoniae [23]) was 0.03 µg/mL (≈ 0.0706 µM) and the MIC (Streptococcus pneumoniae [24]) was 8 µg/mL (≈ 18.8 µM). The MIC (Streptococcus pneumoniae [25]) was 0.016 µg/mL (≈ 0.0376 µM), the MIC (Streptococcus pneumoniae [26]) was 0.016 µg/mL (≈ 0.0376 µM) and the MIC (Streptococcus pneumoniae [27]) was > 64 µg/mL. For the same molecule, the MIC (Streptococcus pneumoniae [28]) was 0.008 µg/mL (≈ 0.0188 µM), the MIC (Streptococcus pneumoniae [29]) was 0.06 µg/mL (≈ 0.141 µM) and the MIC (Streptococcus pneumoniae [30]) was 0.016 µg/mL (≈ 0.0376 µM). It also gave an MIC (Streptococcus pneumoniae [31]) of 2 µg/mL (≈ 4.71 µM), an MIC (Streptococcus pneumoniae [32]) of 0.5 µg/mL (≈ 1.18 µM) and an MIC (Streptococcus pneumoniae [33]) of 0.06 µg/mL (≈ 0.141 µM). For the same molecule, the MIC (Streptococcus pneumoniae [34]) was 0.03 µg/mL (≈ 0.0706 µM), the MIC (Streptococcus pneumoniae [35]) was 0.016 µg/mL (≈ 0.0376 µM) and the MIC (Streptococcus pneumoniae [36]) was 0.5 µg/mL (≈ 1.18 µM). It also gave an MIC (Streptococcus pneumoniae [37]) of 64 µg/mL (≈ 151 µM), an MIC (Streptococcus pneumoniae [38]) of 0.06 µg/mL (≈ 0.141 µM) and an MIC (Streptococcus pneumoniae [39]) of 0.03 µg/mL (≈ 0.0706 µM). For the same molecule, the MIC (Streptococcus pneumoniae [40]) was 0.03 µg/mL (≈ 0.0706 µM), the MIC (Streptococcus pneumoniae [41]) was 0.016 µg/mL (≈ 0.0376 µM) and the MIC (Streptococcus pneumoniae [42]) was > 64 µg/mL. The MIC (Streptococcus pneumoniae [43]) was 0.016 µg/mL (≈ 0.0376 µM), the MIC (Streptococcus pneumoniae [44]) was 1 µg/mL (≈ 2.35 µM) and the MIC (Streptococcus pneumoniae [45]) was > 64 µg/mL. For the same molecule, the MIC (Streptococcus pneumoniae [46]) was 0.03 µg/mL (≈ 0.0706 µM), the MIC (Streptococcus pneumoniae [47]) was > 64 µg/mL and the MIC (Streptococcus pneumoniae [48]) was 0.03 µg/mL (≈ 0.0706 µM). For the same molecule, the MIC (Streptococcus pneumoniae [49]) was 0.016 µg/mL (≈ 0.0376 µM) and the MIC (Streptococcus pneumoniae [50]) was > 64 µg/mL.
